According to ChEMBL document CHEMBL4813940, “Design, synthesis and biological evaluation of novel benzoxaborole derivatives as potent PDE4 inhibitors for topical treatment of atopic dermatitis” (Eur J Med Chem, 2021):

Tests used:
[1] = target: T1, 3',5'-cyclic-AMP phosphodiesterase 4B (Homo sapiens, UniProt Q07343); assay: Inhibition of PDE4B (unknown origin) assessed as hydrolysis of [3H]-cGMP into [3H]-GMP incubated for 30 mins by scintillation of proximity assay; settings: in the assay text read “[3H]-cAMP into [3H]-AMP” for “[3H]-cGMP into [3H]-GMP”
Summary of the method: (§1)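 Scintillation proximity assay of [3H]-cAMP or [3H]-cGMP hydrolysis to [3H]-AMP or [3H]-GMP. Enzyme was diluted to 1–2 nM in 50 mM Tris pH 7.5, 8.3 mM MgCl2 and 1.7 mM EGTA. Reaction was started by adding enzyme, test solution and radiolabelled substrate, then incubated at 30 °C for 30 min and stopped with SPA beads. Run in duplicate.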

[2] = tested on: Mus musculus; assay: Antiinflammatory activity against PMA-induced ICR mouse ear oedema model assessed as reduction in ear swelling at 1 mg/ear topically administered and measured after 4 hrs; assay type: functional
Summary of the method: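 Male ICR mice, 8 weeks old. The sample was applied topically to the right ear at 1.0 mg/ear in ethanol before PMA. After 4 h the mice were killed by cervical dislocation and both ears were measured with a micrometer. Oedema was the thickness difference between the ears; inhibition was the percent reduction versus the model group.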

[3] = organism: Homo sapiens; assay: Selectivity index, ratio of IC50 for PDE1A (unknown origin) to IC50 for PDE4B (unknown origin)
[4] = organism: Homo sapiens; assay: Selectivity index, ratio of IC50 for PDE1B (unknown origin) to IC50 for PDE4B (unknown origin)
[5] = organism: Homo sapiens; assay: Selectivity index, ratio of IC50 for PDE1C (unknown origin) to IC50 for PDE4B (unknown origin)
[6] = organism: Homo sapiens; assay: Selectivity index, ratio of IC50 for PDE2A (unknown origin) to IC50 for PDE4B (unknown origin)
[7] = organism: Homo sapiens; assay: Selectivity index, ratio of IC50 for PDE3A (unknown origin) to IC50 for PDE4B (unknown origin)
[8] = organism: Homo sapiens; assay: Selectivity index, ratio of IC50 for PDE3B (unknown origin) to IC50 for PDE4B (unknown origin)
[9] = organism: Homo sapiens; assay: Selectivity index, ratio of IC50 for PDE5A (unknown origin) to IC50 for PDE4B (unknown origin)
[10] = organism: Homo sapiens; assay: Selectivity index, ratio of IC50 for PDE7A (unknown origin) to IC50 for PDE4B (unknown origin)
[11] = organism: Homo sapiens; assay: Selectivity index, ratio of IC50 for PDE10A (unknown origin) to IC50 for PDE4B (unknown origin)
[12] = tested on: Mus musculus; assay: Antiinflammatory activity against calcipotriol-induced atopic dermatitis mouse model assessed as swelling inhibition by measuring thickness of left ear at 30 mg/kg for 14 days (RVB = 0.26 +/- 0.01 mm); assay type: functional; settings: time 14 day
Summary of the method: (§2)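 Ointment was applied to the dorsal side of the left ear twice daily (30 mg/kg) for 14 days; the normal group received ethanol. On day 17 the mice were anaesthetized with 10% chloral hydrate and ear thickness was measured with a micrometer. Percent inhibition of the inflammatory reaction was calculated against untreated animals.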

[13] = tested on: Mus musculus; assay: Antiinflammatory activity against calcipotriol-induced atopic dermatitis mouse model assessed as swelling inhibition by measuring thickness of right ear at 30 mg/kg for 14 days (RVB = 0.55 +/- 0.06 mm); assay type: functional; settings: time 14 day; summary of the method: as §2
[14] = tested on: Mus musculus; assay: Antiinflammatory activity against calcipotriol-induced atopic dermatitis mouse model assessed as swelling inhibition at 30 mg/kg for 14 days; assay type: functional; design: scale not given: the % may be the effect or the level left; settings: time 14 day; summary of the method: as §2
[15] = Phototoxicity in albino guinea pig assessed as infiltration of inflammatory cells at 10 mg/kg topical treatment irradiated with 4.2 mw/cm2 UVA for 40 mins and measured after 24 hrs day of light irradiation by H and E staining based microscopic analysis; assay type: organism-based, Cavia porcellus; settings: in vivo, topical_or_ocular, in the assay text read “72 hrs” for “24 hrs”
Summary of the method: (§3)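 Albino guinea pigs (250–300 g) were randomized into 5 groups. Four 2 cm × 2 cm depilated areas beside the spine were prepared 24 h before dosing, and 0.2 mL of test substance was applied. Animals were restrained and exposed to UVA for 40 min. Erythema, eschar and oedema were scored visually at 1, 24, 48 and 72 h. Skin taken at 72 h was formalin-fixed, H&E-stained and read by a pathologist.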

[16] = Phototoxicity in albino guinea pig assessed as necrosis at 10 mg/kg topical treatment irradiated with 4.2 mw/cm2 UVA for 40 mins and measured after 24 hrs day of light irradiation by H and E staining based microscopic analysis; assay type: organism-based, Cavia porcellus; settings: in vivo, topical_or_ocular, in the assay text read “72 hrs” for “24 hrs”; summary of the method: as §3
[17] = target: Dual specificity calcium/calmodulin-dependent 3',5'-cyclic nucleotide phosphodiesterase 1A (Homo sapiens, UniProt P54750); assay: Inhibition of PDE1A (unknown origin); summary of the method: as §1
[18] = target: Dual specificity calcium/calmodulin-dependent 3',5'-cyclic nucleotide phosphodiesterase 1B (Homo sapiens, UniProt Q01064); assay: Inhibition of PDE1B (unknown origin); summary of the method: as §1
[19] = target: Dual specificity calcium/calmodulin-dependent 3',5'-cyclic nucleotide phosphodiesterase 1C (Homo sapiens, UniProt Q14123); assay: Inhibition of PDE1C (unknown origin)
Summary of the method: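 For PDE1A, PDE1B and PDE1C, the reaction buffer was also supplemented with 0.2 mM CaCl2 and […]. Otherwise the same SPA run as the other PDEs: [3H]-nucleotide hydrolysis at 30 °C for 30 min, in duplicate.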

[20] = target: cGMP-dependent 3',5'-cyclic phosphodiesterase (Homo sapiens, UniProt O00408); assay: Inhibition of PDE2A (unknown origin); summary of the method: as §1
[21] = target: cGMP-inhibited 3',5'-cyclic phosphodiesterase 3A (Homo sapiens, UniProt Q14432); assay: Inhibition of PDE3A (unknown origin); summary of the method: as §1
[22] = target: cGMP-inhibited 3',5'-cyclic phosphodiesterase 3B (Homo sapiens, UniProt Q13370); assay: Inhibition of PDE3B (unknown origin); summary of the method: as §1
[23] = target: T1, 3',5'-cyclic-AMP phosphodiesterase 4B; assay: Inhibition of PDE4B (unknown origin); summary of the method: as §1
[24] = target: cGMP-specific 3',5'-cyclic phosphodiesterase (Homo sapiens, UniProt O76074); assay: Inhibition of PDE5A (unknown origin); summary of the method: as §1
[25] = target: High affinity 3',5'-cyclic-AMP phosphodiesterase 7A (Homo sapiens, UniProt Q13946); assay: Inhibition of PDE7A (unknown origin); summary of the method: as §1
[26] = target: cAMP and cAMP-inhibited cGMP 3',5'-cyclic phosphodiesterase 10A (Homo sapiens, UniProt Q9Y233); assay: Inhibition of PDE10A (unknown origin); summary of the method: as §1
cAMP and cAMP-inhibited cGMP 3',5'-cyclic phosphodiesterase 10A, sequence (Q9Y233 whole entry): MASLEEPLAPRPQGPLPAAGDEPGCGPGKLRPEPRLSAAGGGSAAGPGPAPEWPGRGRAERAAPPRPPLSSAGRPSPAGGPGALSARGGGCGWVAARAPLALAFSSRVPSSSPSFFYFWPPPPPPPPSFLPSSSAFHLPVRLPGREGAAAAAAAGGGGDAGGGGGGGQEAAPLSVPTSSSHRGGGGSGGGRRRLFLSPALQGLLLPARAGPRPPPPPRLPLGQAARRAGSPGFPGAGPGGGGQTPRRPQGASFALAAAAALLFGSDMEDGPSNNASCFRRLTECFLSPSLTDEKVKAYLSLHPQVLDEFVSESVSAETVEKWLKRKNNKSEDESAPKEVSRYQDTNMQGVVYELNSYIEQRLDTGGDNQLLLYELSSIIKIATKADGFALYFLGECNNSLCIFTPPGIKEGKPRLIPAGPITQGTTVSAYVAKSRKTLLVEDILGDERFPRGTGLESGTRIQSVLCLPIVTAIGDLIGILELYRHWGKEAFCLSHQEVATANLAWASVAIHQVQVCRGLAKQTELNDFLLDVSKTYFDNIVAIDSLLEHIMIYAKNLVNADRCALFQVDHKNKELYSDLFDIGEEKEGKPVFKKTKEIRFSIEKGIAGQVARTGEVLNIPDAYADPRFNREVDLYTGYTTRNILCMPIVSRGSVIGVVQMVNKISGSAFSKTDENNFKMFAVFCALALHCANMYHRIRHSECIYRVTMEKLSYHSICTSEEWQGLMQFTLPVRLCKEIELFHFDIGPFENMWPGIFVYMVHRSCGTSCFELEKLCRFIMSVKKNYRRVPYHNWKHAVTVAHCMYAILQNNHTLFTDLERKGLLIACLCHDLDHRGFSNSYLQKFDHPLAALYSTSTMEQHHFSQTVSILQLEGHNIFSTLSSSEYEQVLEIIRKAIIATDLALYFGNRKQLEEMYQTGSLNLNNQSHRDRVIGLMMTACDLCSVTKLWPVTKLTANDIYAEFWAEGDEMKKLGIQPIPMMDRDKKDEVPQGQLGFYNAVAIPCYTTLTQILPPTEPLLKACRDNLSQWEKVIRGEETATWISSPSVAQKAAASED

T1 sequence (Q07343 whole entry): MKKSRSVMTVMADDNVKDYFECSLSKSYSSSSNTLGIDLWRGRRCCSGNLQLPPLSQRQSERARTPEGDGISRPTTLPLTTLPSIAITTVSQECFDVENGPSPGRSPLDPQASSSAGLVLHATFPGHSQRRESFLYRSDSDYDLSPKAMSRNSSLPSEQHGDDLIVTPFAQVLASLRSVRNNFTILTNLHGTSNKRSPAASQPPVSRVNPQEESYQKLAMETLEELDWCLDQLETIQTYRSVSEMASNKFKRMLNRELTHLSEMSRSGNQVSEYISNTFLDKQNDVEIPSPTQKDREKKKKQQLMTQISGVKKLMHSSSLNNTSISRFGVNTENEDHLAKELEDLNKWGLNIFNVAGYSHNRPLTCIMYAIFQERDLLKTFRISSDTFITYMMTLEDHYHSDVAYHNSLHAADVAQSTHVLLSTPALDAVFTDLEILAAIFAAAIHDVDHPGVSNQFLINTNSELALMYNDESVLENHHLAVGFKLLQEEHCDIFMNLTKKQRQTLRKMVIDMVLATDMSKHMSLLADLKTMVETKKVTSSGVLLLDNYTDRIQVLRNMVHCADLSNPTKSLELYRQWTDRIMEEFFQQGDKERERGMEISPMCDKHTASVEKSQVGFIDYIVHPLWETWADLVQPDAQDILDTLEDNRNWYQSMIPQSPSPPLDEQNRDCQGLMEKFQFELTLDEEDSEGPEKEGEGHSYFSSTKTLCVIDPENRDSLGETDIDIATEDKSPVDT
Dual specificity calcium/calmodulin-dependent 3',5'-cyclic nucleotide phosphodiesterase 1C, sequence (Q14123 whole entry): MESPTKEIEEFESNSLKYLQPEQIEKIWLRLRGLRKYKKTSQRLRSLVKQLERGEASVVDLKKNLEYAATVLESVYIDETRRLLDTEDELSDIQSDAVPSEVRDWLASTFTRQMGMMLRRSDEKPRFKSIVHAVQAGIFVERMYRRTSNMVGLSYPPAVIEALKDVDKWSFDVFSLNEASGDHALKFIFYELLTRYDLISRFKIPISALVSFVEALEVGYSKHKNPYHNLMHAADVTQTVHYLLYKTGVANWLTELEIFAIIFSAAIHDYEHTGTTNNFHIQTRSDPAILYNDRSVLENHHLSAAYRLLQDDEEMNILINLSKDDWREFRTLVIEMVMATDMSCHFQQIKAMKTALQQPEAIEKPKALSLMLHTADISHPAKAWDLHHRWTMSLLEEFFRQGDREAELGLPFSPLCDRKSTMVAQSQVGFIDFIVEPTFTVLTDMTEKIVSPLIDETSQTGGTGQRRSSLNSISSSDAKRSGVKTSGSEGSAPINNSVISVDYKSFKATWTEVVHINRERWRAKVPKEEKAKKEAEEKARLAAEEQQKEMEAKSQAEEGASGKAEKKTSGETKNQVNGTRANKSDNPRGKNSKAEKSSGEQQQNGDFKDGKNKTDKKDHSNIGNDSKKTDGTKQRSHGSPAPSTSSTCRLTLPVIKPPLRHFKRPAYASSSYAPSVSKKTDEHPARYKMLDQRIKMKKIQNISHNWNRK
High affinity 3',5'-cyclic-AMP phosphodiesterase 7A, sequence (Q13946 whole entry): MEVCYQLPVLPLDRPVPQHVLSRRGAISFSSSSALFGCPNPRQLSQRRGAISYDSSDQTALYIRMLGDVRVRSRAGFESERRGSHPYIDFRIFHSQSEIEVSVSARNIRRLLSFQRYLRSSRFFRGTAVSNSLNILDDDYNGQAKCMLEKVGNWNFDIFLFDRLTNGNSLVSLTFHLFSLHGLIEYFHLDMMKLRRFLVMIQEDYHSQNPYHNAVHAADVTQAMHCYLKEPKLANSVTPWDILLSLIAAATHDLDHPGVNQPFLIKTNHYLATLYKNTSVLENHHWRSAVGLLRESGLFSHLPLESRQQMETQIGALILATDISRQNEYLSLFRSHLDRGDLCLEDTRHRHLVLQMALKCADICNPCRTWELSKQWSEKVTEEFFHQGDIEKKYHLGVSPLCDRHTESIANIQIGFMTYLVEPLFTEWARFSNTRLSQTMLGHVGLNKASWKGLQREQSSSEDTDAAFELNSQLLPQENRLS
cGMP-inhibited 3',5'-cyclic phosphodiesterase 3A, sequence (Q14432 whole entry): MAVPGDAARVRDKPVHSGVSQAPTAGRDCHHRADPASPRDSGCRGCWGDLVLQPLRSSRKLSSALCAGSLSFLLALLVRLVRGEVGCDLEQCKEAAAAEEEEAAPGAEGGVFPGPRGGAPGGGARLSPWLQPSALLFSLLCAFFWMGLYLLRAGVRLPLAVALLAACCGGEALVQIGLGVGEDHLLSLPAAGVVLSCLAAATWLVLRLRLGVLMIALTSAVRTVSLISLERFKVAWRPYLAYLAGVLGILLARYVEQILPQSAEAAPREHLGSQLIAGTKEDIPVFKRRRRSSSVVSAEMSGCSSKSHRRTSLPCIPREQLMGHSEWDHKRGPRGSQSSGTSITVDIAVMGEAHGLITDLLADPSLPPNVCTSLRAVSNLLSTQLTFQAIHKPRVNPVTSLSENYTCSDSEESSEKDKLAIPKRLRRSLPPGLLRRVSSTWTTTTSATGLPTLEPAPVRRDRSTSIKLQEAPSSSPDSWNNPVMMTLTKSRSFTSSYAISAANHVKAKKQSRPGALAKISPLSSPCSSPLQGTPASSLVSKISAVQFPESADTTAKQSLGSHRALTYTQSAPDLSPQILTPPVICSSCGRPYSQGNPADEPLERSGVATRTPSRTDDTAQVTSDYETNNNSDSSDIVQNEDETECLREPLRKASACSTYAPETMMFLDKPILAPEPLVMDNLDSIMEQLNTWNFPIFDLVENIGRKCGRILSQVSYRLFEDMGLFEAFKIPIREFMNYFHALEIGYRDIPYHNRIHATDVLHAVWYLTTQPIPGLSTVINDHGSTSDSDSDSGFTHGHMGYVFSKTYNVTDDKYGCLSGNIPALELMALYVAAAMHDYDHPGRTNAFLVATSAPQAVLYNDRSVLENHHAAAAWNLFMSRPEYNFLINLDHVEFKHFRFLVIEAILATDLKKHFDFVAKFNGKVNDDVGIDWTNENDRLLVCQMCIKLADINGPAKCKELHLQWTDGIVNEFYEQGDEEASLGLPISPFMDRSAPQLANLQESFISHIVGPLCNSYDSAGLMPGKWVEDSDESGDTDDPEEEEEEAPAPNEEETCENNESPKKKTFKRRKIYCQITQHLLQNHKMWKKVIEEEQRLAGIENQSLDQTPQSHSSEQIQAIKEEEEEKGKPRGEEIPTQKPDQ
cGMP-dependent 3',5'-cyclic phosphodiesterase, sequence (O00408 whole entry): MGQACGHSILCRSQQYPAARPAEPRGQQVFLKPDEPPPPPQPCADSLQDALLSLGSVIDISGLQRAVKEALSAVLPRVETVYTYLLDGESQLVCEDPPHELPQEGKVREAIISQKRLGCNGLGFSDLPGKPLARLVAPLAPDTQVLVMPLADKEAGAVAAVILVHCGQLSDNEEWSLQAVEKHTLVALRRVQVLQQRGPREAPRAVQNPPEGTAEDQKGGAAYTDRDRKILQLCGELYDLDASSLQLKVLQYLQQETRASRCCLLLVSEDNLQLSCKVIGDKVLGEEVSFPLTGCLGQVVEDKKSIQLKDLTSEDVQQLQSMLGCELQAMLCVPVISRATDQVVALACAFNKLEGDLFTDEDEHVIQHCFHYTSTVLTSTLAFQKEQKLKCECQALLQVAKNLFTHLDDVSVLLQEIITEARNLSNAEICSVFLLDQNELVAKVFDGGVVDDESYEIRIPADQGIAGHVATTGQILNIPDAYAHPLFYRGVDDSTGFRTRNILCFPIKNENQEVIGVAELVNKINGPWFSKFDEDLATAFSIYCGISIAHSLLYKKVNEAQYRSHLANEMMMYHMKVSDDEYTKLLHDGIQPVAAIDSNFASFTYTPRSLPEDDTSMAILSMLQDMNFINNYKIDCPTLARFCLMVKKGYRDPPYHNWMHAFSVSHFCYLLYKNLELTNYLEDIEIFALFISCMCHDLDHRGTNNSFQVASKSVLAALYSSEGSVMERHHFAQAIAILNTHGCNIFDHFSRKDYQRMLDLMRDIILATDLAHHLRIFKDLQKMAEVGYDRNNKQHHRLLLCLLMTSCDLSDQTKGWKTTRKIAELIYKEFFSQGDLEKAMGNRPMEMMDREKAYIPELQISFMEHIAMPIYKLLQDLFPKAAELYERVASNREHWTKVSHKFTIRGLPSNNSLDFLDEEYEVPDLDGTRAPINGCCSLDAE

Question: With `O=c1ccoc2cc(Oc3ccc4c(c3)COB4O)ccc12` as the molecule, how does the IC50 [1] read?
Answer: 0.0189 µM

Question: For `COC(=O)c1cc(Oc2ccc3c(c2)COB3O)nc2ccccc12`, which IC50 [1] is on record?
Answer: 0.00825 µM

Question: What about the “inhibition (INH)” value [2] of the same molecule?
Answer: 30.6%

Question: With `COC(=O)c1cccc2nc(Oc3ccc4c(c3)COB4O)ccc12` as the molecule, how does the IC50 [1] read?
Answer: 0.00644 µM

Question: What about the “inhibition (INH)” value [2] of the same molecule?
Answer: 55.62%

Question: What does the source list for `COC(=O)c1ccc2nc(Oc3ccc4c(c3)COB4O)ccc2c1`?
Answer: IC50 [1]: 0.0108 µM; inhibition (INH) [2]: 54.72%

Question: What does the source list for `OB1OCc2cc(Oc3ccc4c(C(F)(F)F)cccc4n3)ccc21`?
Answer: IC50 [1]: 0.00642 µM; inhibition (INH) [2]: 58.05%

Question: Which IC50 [1] does the source give for `COC(=O)c1cccc2cc(Oc3ccc4c(c3)COB4O)ccc12` here?
Answer: 0.0219 µM

Question: For `CC1(C)CC(=O)c2ccc(Oc3ccc4c(c3)COB4O)cc2O1`, which IC50 [1] is on record?
Answer: 0.0655 µM

Question: With `N#Cc1ccc(Oc2ccc3c(c2)COB3O)cc1` [CRISABOROLE] as the molecule, how does the IC50 [1] read?
Answer: 0.0572 µM

Question: And the “inhibition (INH)” value [2]?
Answer: 43.55%

Question: And the Ratio IC50 [3]?
Answer: 85

Question: What about the Ratio IC50 [4] of the same molecule?
Answer: 271

Question: And the Ratio IC50 [5]?
Answer: 1080

Question: What about the Ratio IC50 [6] of the same molecule?
Answer: 55

Question: What about the Ratio IC50 [7] of the same molecule?
Answer: 970

Question: And the Ratio IC50 [8]?
Answer: 891

Question: And the Ratio IC50 [9]?
Answer: 850

Question: And the Ratio IC50 [10]?
Answer: 31

Question: What about the Ratio IC50 [11] of the same molecule?
Answer: 1480

Question: What about the Activity [12] of the same molecule?
Answer: 0.29 mm

Question: And the Activity [13]?
Answer: 0.37 mm

Question: What about the Activity [14] of the same molecule?
Answer: 32.5%

Question: What about the Activity [15] of the same molecule?
Answer: Non-Toxic

Question: And the Activity [16]?
Answer: Non-Toxic

Question: And the IC50 [17]?
Answer: 5.6 µM

Question: What about the IC50 [18] of the same molecule?
Answer: 17.9 µM

Question: What about the IC50 [19] of the same molecule?
Answer: 71 µM

Question: And the IC50 [20]?
Answer: 3.63 µM

Question: What about the IC50 [21] of the same molecule?
Answer: 64 µM

Question: What about the IC50 [22] of the same molecule?
Answer: 58.8 µM

Question: What about the IC50 [23] of the same molecule?
Answer: 0.07 µM

Question: And the IC50 [24]?
Answer: 56.1 µM

Question: And the IC50 [25]?
Answer: 2.03 µM

Question: And the IC50 [26]?
Answer: 97.6 µM
